# Test results published in ChEMBL document CHEMBL4152367, “Discovery of a Potent Thiazolidine Free Fatty Acid Receptor 2 Agonist with Favorable Pharmacokinetic Properties” (J Med Chem, 2018).
# Calls of active or inactive are those of the source. The calls are words filed in the database; no cut-off is given here.
# Tests used:
# [1] = Chemical stability of the compound in FaSSGF after 2 hrs; type: ADME, physicochemical; details: read-out: Stability
# How it was run: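 Simulated-fluid stability: 50 µM compound in FaSSIF or FaSSGF (from 10 mM DMSO stock), shaken at 37 °C for 0 and 120 min. Quenched with acetonitrile containing 0.5% HCOOH, centrifuged, supernatant by HPLC. Stability from peak area relative to the 0 min sample; duplicates, mean reported.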
# [2] = AUC (0 to infinity) in Balb/c mouse at 5 mg/kg, iv by HPLC-MS/MS analysis; type: ADME, organism-based; set-up: dose 5 mg/kg, time infinity, route intravenous; details: in vivo
# How it was run: (§1)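 Balb/c mice dosed at 5 mg/kg iv or 10 mg/kg po. Plasma concentrations over time used to derive t1/2, AUC0–∞, Vd and total clearance (iv), and tmax, Cmax, AUC0–∞ and oral bioavailability (po).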
# [3] = Octanol/PBS buffer partition co-efficient, log D of the compound at pH 7.4 after 24 hrs by HPLC analysis; type: physicochemical
# [4] = Chemical stability of the compound in PBS buffer at 37 degC after 3 weeks; type: physicochemical; details: read-out: Stability
# How it was run: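 Chemical stability: 50 µM compound (diluted from 10 mM DMSO stock) in 10 mM phosphate buffer, pH 7.4, shaken at 37 °C; sampled at intervals over 3 weeks. Remaining compound by HPLC peak area relative to the 0 time point; duplicate runs, each injected twice.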
# [5] = molecular target: T1, Oxysterols receptor LXR-alpha (Homo sapiens) (UniProt Q13133); assay: Agonist activity at human LXRalpha expressed in Escherichia coli assessed as induction of calcium flux at 10 uM by fluorimetry
# T1 sequence (whole entry): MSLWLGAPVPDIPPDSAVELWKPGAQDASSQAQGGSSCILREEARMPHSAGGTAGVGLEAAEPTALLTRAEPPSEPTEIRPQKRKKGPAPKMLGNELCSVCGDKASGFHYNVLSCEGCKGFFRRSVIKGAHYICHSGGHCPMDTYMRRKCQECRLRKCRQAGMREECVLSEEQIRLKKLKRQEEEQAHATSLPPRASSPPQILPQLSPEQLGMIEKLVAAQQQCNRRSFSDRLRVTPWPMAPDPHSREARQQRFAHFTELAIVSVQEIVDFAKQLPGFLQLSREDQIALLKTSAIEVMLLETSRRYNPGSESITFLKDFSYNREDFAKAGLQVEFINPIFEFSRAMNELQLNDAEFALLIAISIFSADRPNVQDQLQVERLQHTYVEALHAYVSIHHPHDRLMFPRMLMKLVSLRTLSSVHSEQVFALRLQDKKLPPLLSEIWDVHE
# [6] = molecular target: T2, Free fatty acid receptor 3 (Homo sapiens) (UniProt O14843); assay: Agonist activity at FFA3R (unknown origin) up to 100 uM; type: functional
# T2 sequence (whole entry): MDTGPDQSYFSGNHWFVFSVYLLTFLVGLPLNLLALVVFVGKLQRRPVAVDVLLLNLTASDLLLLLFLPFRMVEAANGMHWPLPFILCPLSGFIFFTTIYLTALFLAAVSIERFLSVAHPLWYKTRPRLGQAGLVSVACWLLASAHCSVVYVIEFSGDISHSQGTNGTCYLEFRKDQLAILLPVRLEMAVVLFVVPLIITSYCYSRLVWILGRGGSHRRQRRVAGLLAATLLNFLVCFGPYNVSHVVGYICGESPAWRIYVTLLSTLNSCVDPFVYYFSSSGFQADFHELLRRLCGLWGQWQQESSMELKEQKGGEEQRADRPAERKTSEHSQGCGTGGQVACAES
# [7] = molecular target: T1, Oxysterols receptor LXR-alpha (Homo sapiens); assay: Antagonist activity at human LXRalpha expressed in Escherichia coli assessed as inhibition of T0901317-induced calcium flux at 10 uM by fluorimetry
# [8] = Half life in Balb/c mouse at 5 mg/kg, iv by HPLC-MS/MS analysis; type: ADME, organism-based; details: in vivo; how it was run: as §1
# [9] = molecular target: T3, Oxysterols receptor LXR-beta (Homo sapiens) (UniProt P55055); assay: Antagonist activity at human LXRbeta expressed in Escherichia coli assessed as inhibition of T0901317-induced calcium flux at 10 uM by fluorimetry
# T3 sequence (whole entry): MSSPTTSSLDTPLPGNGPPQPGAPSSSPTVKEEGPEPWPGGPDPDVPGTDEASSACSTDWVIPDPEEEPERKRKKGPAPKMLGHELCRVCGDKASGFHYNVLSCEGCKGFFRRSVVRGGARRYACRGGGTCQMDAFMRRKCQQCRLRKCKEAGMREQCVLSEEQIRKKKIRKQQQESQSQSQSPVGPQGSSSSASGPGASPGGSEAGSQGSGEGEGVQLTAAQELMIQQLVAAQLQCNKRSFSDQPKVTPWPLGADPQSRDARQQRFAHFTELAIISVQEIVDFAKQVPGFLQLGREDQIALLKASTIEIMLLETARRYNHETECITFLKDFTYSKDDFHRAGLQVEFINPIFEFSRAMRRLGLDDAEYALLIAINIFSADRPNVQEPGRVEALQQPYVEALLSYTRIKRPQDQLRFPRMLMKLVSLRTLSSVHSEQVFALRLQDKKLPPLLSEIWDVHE
# [10] = molecular target: T4, Peroxisome proliferator-activated receptor delta (Homo sapiens) (UniProt Q03181); assay: Antagonist activity at human PPARdelta expressed in Escherichia coli assessed as inhibition of GW0742-induced calcium flux at 10 uM by fluorimetry
# T4 sequence (whole entry): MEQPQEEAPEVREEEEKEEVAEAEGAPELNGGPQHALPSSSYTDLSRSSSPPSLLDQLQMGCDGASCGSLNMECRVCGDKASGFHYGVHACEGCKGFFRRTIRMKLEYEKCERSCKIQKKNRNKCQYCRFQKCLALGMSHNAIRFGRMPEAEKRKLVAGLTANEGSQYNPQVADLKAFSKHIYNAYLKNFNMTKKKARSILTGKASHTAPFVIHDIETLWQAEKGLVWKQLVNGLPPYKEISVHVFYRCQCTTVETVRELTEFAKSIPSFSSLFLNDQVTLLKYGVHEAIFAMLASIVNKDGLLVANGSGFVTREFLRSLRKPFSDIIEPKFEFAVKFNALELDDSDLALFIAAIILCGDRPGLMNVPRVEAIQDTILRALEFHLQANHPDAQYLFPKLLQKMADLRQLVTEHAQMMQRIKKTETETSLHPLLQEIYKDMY
# [11] = molecular target: T5, Free fatty acid receptor 4 (Homo sapiens) (UniProt Q5NUL3); assay: Agonist activity at human FFA4 receptor expressed in HEK293 cells assessed as induction of calcium flux at 10 uM by fluorimetry; type: functional, cell-based
# T5 sequence (whole entry): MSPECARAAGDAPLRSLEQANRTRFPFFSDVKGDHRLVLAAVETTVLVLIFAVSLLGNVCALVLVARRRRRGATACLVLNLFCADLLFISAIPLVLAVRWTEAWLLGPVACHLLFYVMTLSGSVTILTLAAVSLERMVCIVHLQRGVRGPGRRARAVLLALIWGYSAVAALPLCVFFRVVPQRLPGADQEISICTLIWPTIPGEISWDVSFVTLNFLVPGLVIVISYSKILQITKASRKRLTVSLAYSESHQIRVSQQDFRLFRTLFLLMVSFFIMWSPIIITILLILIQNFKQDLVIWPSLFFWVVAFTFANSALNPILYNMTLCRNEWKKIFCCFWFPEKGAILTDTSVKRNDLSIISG
smiles,measurement,setting,value
Cc1noc(C)c1-c1ccc(C(=O)N2[C@@H](c3ccccc3Cl)SC[C@H]2C(=O)O)cc1,remaining at 2 h,[1],100%
same,AUC(0-inf),[2],4100 ng·h/mL
same,logD at 24 h,[3],0.94
same,remaining at […],[4],97.6%
same,Activity,[5],inactive
same,Activity,[6],inactive
same,inhibition,[7],inactive
same,half-life,[8],2.3 h
same,inhibition,[9],inactive
same,inhibition,[10],inactive
same,Activity,[11],inactive
